Measured values published in ChEMBL document CHEMBL5230166, “Novel quinoline-piperazine hybrids: the design, synthesis and evaluation of antibacterial and antituberculosis properties” (RSC Med Chem, 2023).
Converted amounts (≈) assume the structure as drawn.

Columns and labels:
Assay type in all cases: functional
[1] = tested on: Mycolicibacterium smegmatis; assay: Antibacterial activity against Mycobacterium smegmatis ATCC 607 assessed as inhibition of bacterial growth incubated for 2 days by CLSI protocol based broth microdilution method; settings: ATCC 607, 48 h, time 2 day
How it was run: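 CLSI broth microdilution in Middlebrook 7H9 with 10% ADC. Compounds are dissolved in DMSO at 4.0 mg/mL (stock) and serially diluted from 64 to 0.015 µg/mL. Inoculum is ~10⁵ CFU/mL, checked by plating on 7H11 agar. Rifampin and levofloxacin are positive controls; drug-free broth with DMSO is the negative control. Growth inhibition is read after 2 days at 37 °C as MIC.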

[2] = tested on: Mycobacterium tuberculosis; assay: Antibacterial activity against Mycobacterium tuberculosis H37Rv ATCC 25618 assessed as inhibition of bacterial growth incubated for 2 days by CLSI protocol based broth microdilution method; settings: H37Rv ATCC 25618, 48 h, time 2 day
[3] = tested on: Staphylococcus aureus; assay: Antibacterial activity against methicillin sensitive Staphylococcus aureus ATCC 29213 assessed as inhibition of bacterial growth incubated for 22 to 24 hrs; settings: time 22-24 hrs
How it was run: (§1)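 Broth MIC referenced to an earlier protocol. Inocula come from mid-log cultures sub-cultured on soybean casein digest agar, adjusted to McFarland (~10⁸ CFU/mL), then diluted to ~10⁵ CFU/mL. Compounds and controls are serially diluted from 64 to 0.03 µg/mL. Tested in triplicate, read after 22–24 h at 37 °C. MIC is the lowest concentration with no visible growth.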

[4] = tested on: Staphylococcus aureus; assay: Antibacterial activity against methicillin resistant Staphylococcus aureus ATCC 33591 assessed as inhibition of bacterial growth incubated for 22 to 24 hrs; settings: time 22-24 hrs
How it was run: (§2)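 Broth microdilution MIC. Strains were subcultured on Soybean Casein Digest Agar, and inocula were taken from mid-log culture, adjusted to McFarland (~10⁸ CFU/mL), then diluted to ~10⁵ CFU/mL. Serial dilutions ran from 64 to 0.03 µg/mL. Plates were incubated 22–24 h at 37 °C, in triplicate. MIC was the lowest concentration with no visible growth.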

[5] = tested on: Staphylococcus epidermidis; assay: Antibacterial activity against clinical isolate methicillin resistant Staphylococcus epidermidis AB 735 assessed as inhibition of bacterial growth incubated for 22 to 24 hrs; settings: time 22-24 hrs
[6] = tested on: Enterococcus faecalis; assay: Antibacterial activity against vancomycin resistant Enterococcus faecalis ATCC 700802 assessed as inhibition of bacterial growth incubated for 22 to 24 hrs; settings: time 22-24 hrs; how it was run: as §2
[7] = tested on: Enterococcus faecium; assay: Antibacterial activity against Enterococcus faecium ATCC 49624 assessed as inhibition of bacterial growth incubated for 22 to 24 hrs; settings: time 22-24 hrs; how it was run: as §1
[8] = tested on: Escherichia coli; assay: Antibacterial activity against clinical isolate Escherichia coli AB 117 assessed as inhibition of bacterial growth incubated for 22 to 24 hrs; settings: time 22-24 hrs
[9] = tested on: Klebsiella pneumoniae; assay: Antibacterial activity against clinical isolate Klebsiella pneumoniae AB 356 assessed as inhibition of bacterial growth incubated for 22 to 24 hrs; settings: time 22-24 hrs
[10] = tested on: Pseudomonas aeruginosa; assay: Antibacterial activity against clinical isolate Pseudomonas aeruginosa AB 645 assessed as inhibition of bacterial growth incubated for 22 to 24 hrs; settings: time 22-24 hrs
[11] = tested on: Acinetobacter baumannii; assay: Antibacterial activity against clinical isolate Acinetobacter baumannii BAA 747 assessed as inhibition of bacterial growth incubated for 22 to 24 hrs; settings: time 22-24 hrs
[12] = tested on: Moraxella catarrhalis; assay: Antibacterial activity against Moraxella catarrhalis ATCC 25238 assessed as inhibition of bacterial growth incubated for 22 to 24 hrs; settings: time 22-24 hrs; how it was run: as §1

Structure (SMILES)	MIC [1]	MIC [2]	MIC [3]	MIC [4]	MIC [5]	MIC [6]	MIC [7]	MIC [8]	MIC [9]	MIC [10]	MIC [11]	MIC [12]
CO[C@H]1/C=C/O[C@@]2(C)Oc3c(C)c(O)c4c(O)c(c(/C=N/N5CCN(C)CC5)c(O)c4c3C2=O)NC(=O)/C(C)=C\C=C\[C@H](C)[C@H](O)[C@@H](C)[C@@H](O)[C@@H](C)[C@H](OC(C)=O)[C@@H]1C [RIFAMPIN]	0.5 µg/mL (≈ 0.608 µM)	4 µg/mL (≈ 4.86 µM)										
COc1ccc2nc(CN3CCN(C(=O)c4c(Cl)cccc4Cl)CC3)cc(OC)c2c1	> 64 µg/mL	> 64 µg/mL	> 64 µg/mL	> 64 µg/mL	> 64 µg/mL	> 64 µg/mL	> 64 µg/mL	> 64 µg/mL	> 64 µg/mL	> 64 µg/mL	> 64 µg/mL	> 64 µg/mL
CC(=O)NC[C@H]1CN(c2ccc(N3CCOCC3)c(F)c2)C(=O)O1 [LINEZOLID]					8 µg/mL (≈ 23.7 µM)		4 µg/mL (≈ 11.9 µM)	8 µg/mL (≈ 23.7 µM)	> 64 µg/mL	> 64 µg/mL	> 64 µg/mL	4 µg/mL (≈ 11.9 µM)
C[C@H]1COc2c(N3CCN(C)CC3)c(F)cc3c(=O)c(C(=O)O)cn1c23.C[C@H]1COc2c(N3CCN(C)CC3)c(F)cc3c(=O)c(C(=O)O)cn1c23.O [LEVOFLOXACIN]	0.125 µg/mL	2 µg/mL										
COc1ccc2nc(CN3CCN(S(=O)(=O)c4ccccc4C(F)(F)F)CC3)cc(OC)c2c1	> 64 µg/mL	> 64 µg/mL	4 µg/mL (≈ 8.07 µM)	32 µg/mL (≈ 64.6 µM)	16 µg/mL (≈ 32.3 µM)	64 µg/mL (≈ 129 µM)	8 µg/mL (≈ 16.1 µM)	16 µg/mL (≈ 32.3 µM)	> 64 µg/mL	> 64 µg/mL	> 64 µg/mL	1 µg/mL (≈ 2.02 µM)
O=C(O)c1cn(C2CC2)c2cc(N3CCNCC3)c(F)cc2c1=O [CIPROFLOXACIN]			0.5 µg/mL (≈ 1.51 µM)	1 µg/mL (≈ 3.02 µM)		0.5 µg/mL (≈ 1.51 µM)	2 µg/mL (≈ 6.04 µM)					0.03 µg/mL (≈ 0.0905 µM)
COc1cccc(C(=O)N2CCN(Cc3cc(OC)c4cc(OC)ccc4n3)CC2)c1	> 64 µg/mL	> 64 µg/mL	> 64 µg/mL	> 64 µg/mL	> 64 µg/mL	> 64 µg/mL	> 64 µg/mL	> 64 µg/mL	> 64 µg/mL	> 64 µg/mL	> 64 µg/mL	> 64 µg/mL
COc1ccc2nc(CN3CCN(C(=O)c4ccc(Cl)c(Cl)c4)CC3)cc(OC)c2c1	> 64 µg/mL	> 64 µg/mL	> 64 µg/mL	> 64 µg/mL	> 64 µg/mL	> 64 µg/mL	> 64 µg/mL	> 64 µg/mL	> 64 µg/mL	> 64 µg/mL	> 64 µg/mL	64 µg/mL (≈ 139 µM)
COc1ccc(C(=O)N2CCN(Cc3cc(OC)c4cc(F)ccc4n3)CC2)cc1	> 64 µg/mL	> 64 µg/mL	> 64 µg/mL	> 64 µg/mL	> 64 µg/mL	> 64 µg/mL	> 64 µg/mL	> 64 µg/mL	> 64 µg/mL	> 64 µg/mL	> 64 µg/mL	> 64 µg/mL
COc1ccc2nc(CN3CCN(S(=O)(=O)c4cccs4)CC3)cc(OC)c2c1	32 µg/mL (≈ 73.8 µM)	> 64 µg/mL	> 64 µg/mL	> 64 µg/mL	> 64 µg/mL	> 64 µg/mL	> 64 µg/mL	> 64 µg/mL	> 64 µg/mL	> 64 µg/mL	> 64 µg/mL	> 64 µg/mL
COc1cc(CN2CCN(C(=O)c3cccc(F)c3)CC2)nc2ccc(F)cc12	> 64 µg/mL	> 64 µg/mL	> 64 µg/mL	> 64 µg/mL	> 64 µg/mL	> 64 µg/mL	> 64 µg/mL	> 64 µg/mL	> 64 µg/mL	> 64 µg/mL	> 64 µg/mL	> 64 µg/mL
COc1ccc2nc(CN3CCN(C(=O)c4ccc(Cl)cc4Cl)CC3)cc(OC)c2c1	> 64 µg/mL	> 64 µg/mL	> 64 µg/mL	> 64 µg/mL	> 64 µg/mL	> 64 µg/mL	> 64 µg/mL	> 64 µg/mL	> 64 µg/mL	> 64 µg/mL	> 64 µg/mL	> 64 µg/mL
